Experimental data reported in ChEMBL document CHEMBL1157791, “Discovery of GSK1070916, a potent and selective inhibitor of Aurora B/C kinase” (J Med Chem, 2010).
Activity calls are given as the source filed them. The calls are words filed in the database; no cut-off is given here.

Assays:
A549 [1] = assay: Antiproliferative activity against human A549 cells after 6 to 7 days by celltiter-glo luminescence assay in absence of 70% human serum albumin; type: functional, cell-based
Aurora kinase A = target: T1, Aurora kinase A (Homo sapiens, UniProt O14965); assay: Inhibition of human Aurora A
T1 sequence (O14965 whole entry): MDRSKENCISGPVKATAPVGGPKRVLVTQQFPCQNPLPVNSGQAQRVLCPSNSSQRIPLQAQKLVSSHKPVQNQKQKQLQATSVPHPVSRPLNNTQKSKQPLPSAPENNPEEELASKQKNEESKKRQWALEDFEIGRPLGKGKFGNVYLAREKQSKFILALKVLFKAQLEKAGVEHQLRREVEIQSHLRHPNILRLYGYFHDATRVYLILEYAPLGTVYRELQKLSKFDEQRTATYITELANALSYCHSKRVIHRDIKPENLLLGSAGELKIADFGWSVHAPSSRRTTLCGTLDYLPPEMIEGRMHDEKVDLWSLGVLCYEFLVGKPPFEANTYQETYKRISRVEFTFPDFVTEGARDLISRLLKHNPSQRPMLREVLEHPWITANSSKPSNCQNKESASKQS

Aurora kinase B = Aurora kinase B (Homo sapiens, UniProt Q96GD4); assay: Inhibition of human Aurora B by in vitro inhibition assay
Chain of Aurora kinase B (Q96GD4 whole entry): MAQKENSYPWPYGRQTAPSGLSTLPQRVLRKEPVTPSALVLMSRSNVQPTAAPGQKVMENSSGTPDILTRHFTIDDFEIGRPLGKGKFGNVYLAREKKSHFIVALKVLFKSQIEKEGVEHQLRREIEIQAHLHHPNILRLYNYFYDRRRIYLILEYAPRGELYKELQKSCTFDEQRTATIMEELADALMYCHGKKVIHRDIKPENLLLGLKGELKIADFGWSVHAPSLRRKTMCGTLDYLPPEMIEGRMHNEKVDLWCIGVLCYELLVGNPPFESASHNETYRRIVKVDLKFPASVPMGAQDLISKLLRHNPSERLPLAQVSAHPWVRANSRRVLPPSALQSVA

A549 [2] = assay: Selectivity ratio of EC50 for human A549 cells in presence of 70% human serum albumin to EC50 for human A549 cells in absence of 70% human serum albumin; type: functional
Homo sapiens = organism: Homo sapiens; assay: Selectivity ratio of IC50 for human Aurora A to IC50 for human Aurora B
Aurora kinase C = target: T2, Aurora kinase C (Homo sapiens, UniProt Q9UQB9); assay: Competitive inhibition of Aurora C ATP binding site
T2 sequence (Q9UQB9 whole entry): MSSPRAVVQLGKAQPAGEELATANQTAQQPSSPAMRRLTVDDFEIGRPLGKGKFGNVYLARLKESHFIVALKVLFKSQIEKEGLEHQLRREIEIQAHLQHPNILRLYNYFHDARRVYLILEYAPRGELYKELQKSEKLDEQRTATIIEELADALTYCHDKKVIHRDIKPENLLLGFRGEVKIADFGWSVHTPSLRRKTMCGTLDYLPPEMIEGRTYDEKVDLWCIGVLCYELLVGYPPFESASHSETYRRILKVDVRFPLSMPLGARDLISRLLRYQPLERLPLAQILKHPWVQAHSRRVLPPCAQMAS

[3] = target: Hepatocyte growth factor receptor (Homo sapiens, UniProt P08581); assay: Inhibition of MET
Chain of Hepatocyte growth factor receptor (P08581 whole entry): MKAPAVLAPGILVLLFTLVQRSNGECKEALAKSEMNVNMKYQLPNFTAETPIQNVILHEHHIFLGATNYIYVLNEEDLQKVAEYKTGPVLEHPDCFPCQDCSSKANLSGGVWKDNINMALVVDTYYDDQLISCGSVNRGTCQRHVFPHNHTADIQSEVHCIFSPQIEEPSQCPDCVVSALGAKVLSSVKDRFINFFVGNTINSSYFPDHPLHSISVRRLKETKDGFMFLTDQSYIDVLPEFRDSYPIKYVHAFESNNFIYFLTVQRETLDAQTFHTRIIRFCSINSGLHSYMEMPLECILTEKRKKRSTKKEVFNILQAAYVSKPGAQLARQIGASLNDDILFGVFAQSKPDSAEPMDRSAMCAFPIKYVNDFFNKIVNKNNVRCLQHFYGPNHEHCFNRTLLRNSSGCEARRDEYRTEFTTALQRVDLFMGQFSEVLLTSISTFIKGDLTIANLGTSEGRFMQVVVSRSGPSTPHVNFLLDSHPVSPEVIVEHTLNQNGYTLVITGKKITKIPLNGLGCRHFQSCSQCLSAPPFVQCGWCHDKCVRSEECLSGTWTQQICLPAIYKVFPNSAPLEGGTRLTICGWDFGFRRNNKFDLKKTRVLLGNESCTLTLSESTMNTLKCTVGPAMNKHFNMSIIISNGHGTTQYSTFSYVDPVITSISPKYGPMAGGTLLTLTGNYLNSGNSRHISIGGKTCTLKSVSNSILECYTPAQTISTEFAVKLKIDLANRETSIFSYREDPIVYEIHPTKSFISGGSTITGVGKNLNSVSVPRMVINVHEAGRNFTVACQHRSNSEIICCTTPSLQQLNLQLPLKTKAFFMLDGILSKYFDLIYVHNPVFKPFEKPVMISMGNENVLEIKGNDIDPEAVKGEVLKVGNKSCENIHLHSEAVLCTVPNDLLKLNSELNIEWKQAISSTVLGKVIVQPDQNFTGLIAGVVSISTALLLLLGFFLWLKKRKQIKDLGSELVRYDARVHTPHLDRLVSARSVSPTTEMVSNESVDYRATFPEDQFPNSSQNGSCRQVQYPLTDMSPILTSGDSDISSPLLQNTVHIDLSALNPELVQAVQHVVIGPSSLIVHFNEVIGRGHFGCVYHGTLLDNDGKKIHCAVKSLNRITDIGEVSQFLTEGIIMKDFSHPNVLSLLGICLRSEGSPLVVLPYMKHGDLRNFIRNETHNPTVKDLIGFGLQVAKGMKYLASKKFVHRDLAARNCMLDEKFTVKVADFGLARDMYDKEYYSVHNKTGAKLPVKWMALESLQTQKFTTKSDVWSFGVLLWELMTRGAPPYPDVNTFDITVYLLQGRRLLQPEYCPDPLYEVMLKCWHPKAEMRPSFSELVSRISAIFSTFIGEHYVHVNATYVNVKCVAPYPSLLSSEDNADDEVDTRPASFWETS

[4] = target: Tyrosine-protein kinase Lck (Homo sapiens) (UniProt P06239); assay: Inhibition of LCK
Chain of Tyrosine-protein kinase Lck (Homo sapiens) (P06239 2-509 limits assumed): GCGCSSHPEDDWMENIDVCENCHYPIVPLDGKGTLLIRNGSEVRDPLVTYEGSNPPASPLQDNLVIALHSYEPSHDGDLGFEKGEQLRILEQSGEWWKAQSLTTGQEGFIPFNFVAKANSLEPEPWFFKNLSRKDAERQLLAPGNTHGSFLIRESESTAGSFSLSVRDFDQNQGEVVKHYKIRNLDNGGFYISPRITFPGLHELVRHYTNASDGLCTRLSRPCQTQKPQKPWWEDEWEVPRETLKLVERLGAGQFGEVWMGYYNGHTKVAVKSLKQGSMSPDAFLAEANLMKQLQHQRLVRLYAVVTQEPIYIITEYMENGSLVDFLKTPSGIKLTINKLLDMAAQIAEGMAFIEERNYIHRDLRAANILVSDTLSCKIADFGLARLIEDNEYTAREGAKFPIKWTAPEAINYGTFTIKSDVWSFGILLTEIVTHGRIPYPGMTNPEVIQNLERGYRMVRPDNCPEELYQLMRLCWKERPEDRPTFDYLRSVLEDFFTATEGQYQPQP

[5] = Inhibition of ROCK
In short: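 Part of a 328 human protein and lipid kinase selectivity panel run as in vitro activity or binding assays.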

| Compound | EC50 (A549 [1]) [nM] | IC50 (Aurora kinase A) [nM] | IC50 (Aurora kinase B) [nM] | Ratio EC50 (A549 [2]) | Ratio IC50 (Homo sapiens) | IC50 (Aurora kinase C) [nM] | inhibition [3] | inhibition [4] | inhibition [5] |
| --- | --- | --- | --- | --- | --- | --- | --- | --- | --- |
| CCNC(=O)Nc1ccc(-c2nn(CC)cc2-c2ccnc3[nH]c(-c4ccc(CN5CCCC5)cc4)cc23)cc1 | 8 | 42 | 1.5 | – | – | – | – | – | – |
| CCn1cc(-c2ccnc3[nH]c(-c4cccc(NC(C)=O)c4)cc23)c(-c2ccc(NC(=O)Nc3ccccc3)cc2)n1 | 156 | 126 | 44 | 10 | – | – | – | – | – |
| CC(C)(C)n1cc(-c2ccnc3[nH]ccc23)c(-c2ccc(NC(=O)Nc3ccccc3)cc2)n1 | 476 | 8160 | 50 | – | – | – | – | – | – |
| CCn1cc(-c2ccnc3[nH]c(-c4ccc(CN5CCOCC5)cc4)cc23)c(-c2ccc(NC(=O)Nc3ccccc3)cc2)n1 | 17 | 59 | 66 | 10 | – | – | – | – | – |
| CCn1cc(-c2ccnc3[nH]c(-c4ccc(CN(C)C)cc4)cc23)c(-c2ccc(NC(=O)N(C)C)cc2)n1 | 6 | 514 | 3.6 | – | 156 | – | – | – | – |
| O=C(Nc1ccccc1)Nc1ccc(-c2nn(CCO)cc2-c2ccnc3[nH]ccc23)cc1 | 2630 | 792 | 3 | – | – | – | – | – | – |
| CCNC(=O)Nc1ccc(-c2nn(CC)cc2-c2ccnc3[nH]c(-c4cccc(CN5CCCC5)c4)cc23)cc1 | 9 | 58 | 1.4 | – | – | – | – | – | – |
| CCn1cc(-c2ccnc3[nH]c(-c4ccc(CN5CCCC5)cc4)cc23)c(-c2ccc(NC(=O)N(C)C)cc2)n1 | 6 | 414 | 4.5 | – | – | – | – | – | – |
| CCn1cc(-c2ccnc3[nH]c(-c4cccc(CN5CCCC5)c4)cc23)c(-c2ccc(NC(=O)N(C)C)cc2)n1 | 7 | 366 | 2.1 | – | – | – | – | – | – |
| CCn1cc(-c2ccnc3[nH]c(-c4cccc(CN5CCOCC5)c4)cc23)c(-c2ccc(NC(=O)N(C)C)cc2)n1 | 18 | 495 | 4.7 | – | – | – | – | – | – |
| CCn1cc(-c2ccnc3[nH]c(CNCCS(C)(=O)=O)cc23)c(-c2ccc(NC(=O)Nc3ccccc3)cc2)n1 | 11500 | 579 | 24 | 10 | – | – | – | – | – |
| NC(=O)Cn1cc(-c2ccnc3[nH]ccc23)c(-c2ccc(NC(=O)Nc3ccccc3)cc2)n1 | > 20000 | 5680 | 64 | – | – | – | – | – | – |
| O=C(Nc1ccccc1)Nc1ccc(-c2nn(CC(O)CO)cc2-c2ccnc3[nH]ccc23)cc1 (configuration not stated) | 9610 | 377 | 1 | – | – | – | – | – | – |
| CCn1cc(-c2ccnc3[nH]c(C(=O)NCCCN4CCN(C)CC4)cc23)c(-c2ccc(NC(=O)Nc3ccccc3)cc2)n1 | 638 | 228 | 8 | 10 | – | – | – | – | – |
| CCNC(=O)Nc1ccc(-c2nn(CC)cc2-c2ccnc3[nH]c(-c4ccc(CN(C)C)cc4)cc23)cc1 | 6 | 39 | 1.7 | – | – | – | – | – | – |
| CCn1cc(-c2ccnc3[nH]c(CNCCN(C)C)cc23)c(-c2ccc(NC(=O)Nc3ccccc3)cc2)n1 | – | 5480 | 276 | 10 | – | – | – | – | – |
| O=C(Nc1ccccc1)Nc1ccc(-c2nn(CC3CCCO3)cc2-c2ccnc3[nH]ccc23)cc1 (configuration not stated) | – | 6190 | 97 | – | – | – | – | – | – |
| O=C(Nc1ccccc1)Nc1ccc(-c2nn(CC(=O)N3CCOCC3)cc2-c2ccnc3[nH]ccc23)cc1 | > 20000 | 6810 | 85 | – | – | – | – | – | – |
| CCNC(=O)Nc1ccc(-c2nn(CC)cc2-c2ccnc3[nH]c(-c4cccc(CN5CCOCC5)c4)cc23)cc1 | 26 | 70 | 5 | – | – | – | – | – | – |
| CCn1cc(-c2ccnc3[nH]c(-c4ccc(NC(C)=O)cc4)cc23)c(-c2ccc(NC(=O)Nc3ccccc3)cc2)n1 | 110 | 62 | 44 | 10 | – | – | – | – | – |
| CCN(CCCOc1ccc2c(Nc3cc(CC(=O)Nc4cccc(F)c4)n[nH]3)ncnc2c1)CCOP(=O)(O)O [BARASERTIB] | – | – | – | – | – | 17 | – | – | – |
| O=C(Nc1ccccc1)Nc1ccc(-c2nn(CCCO)cc2-c2ccnc3[nH]ccc23)cc1 | 779 | 969 | 2 | – | – | – | – | – | – |

| Compound | EC50 (A549 [1]) [nM] | IC50 (Aurora kinase A) [nM] | IC50 (Aurora kinase B) [nM] | Ratio EC50 (A549 [2]) | Ratio IC50 (Homo sapiens) | IC50 (Aurora kinase C) [nM] | inhibition [3] | inhibition [4] | inhibition [5] |
| --- | --- | --- | --- | --- | --- | --- | --- | --- | --- |
| CCNC(=O)Cn1cc(-c2ccnc3[nH]ccc23)c(-c2ccc(NC(=O)Nc3ccccc3)cc2)n1 | > 20000 | 3390 | 64 | – | – | – | – | – | – |
| CCn1cc(-c2ccnc3[nH]c(-c4cc(CN(C)C)ccc4C)cc23)c(-c2ccc(NC(=O)Nc3ccccc3)cc2)n1 | 174 | 113 | 60 | 10 | – | – | – | – | – |
| CCn1cc(-c2ccnc3[nH]c(CNCCCN4CCN(C)CC4)cc23)c(-c2ccc(NC(=O)Nc3ccccc3)cc2)n1 | > 20000 | 5110 | 83 | 10 | – | – | – | – | – |
| CCn1cc(-c2ccnc3[nH]ccc23)c(-c2ccc(NC(=O)N(C)C)cc2)n1 | – | > 10000 | – | – | – | – | – | – | – |
| CCn1cc(-c2ccnc3[nH]c(CN(C)C)cc23)c(-c2ccc(NC(=O)Nc3ccccc3)cc2)n1 | 4390 | 1700 | 58 | 10 | – | – | – | – | – |
| CCNC(=O)Nc1ccc(-c2nn(CC)cc2-c2ccnc3[nH]c(-c4cccc(CN(C)C)c4)cc23)cc1 | 12 | 128 | 3 | – | 42 | – | – | – | – |
| O=C(Nc1ccccc1)Nc1ccc(-c2nn(CC(F)(F)F)cc2-c2ccnc3[nH]ccc23)cc1 | 326 | 2150 | 16 | – | – | – | – | – | – |
| CC(C)(C)n1ncc(-c2ccnc3[nH]ccc23)c1-c1ccc(NC(=O)Nc2ccccc2)cc1 | 890 | 5770 | 40 | – | – | – | – | – | – |
| CCn1cc(-c2ccnc3[nH]c(CNCCN4CCOCC4)cc23)c(-c2ccc(NC(=O)Nc3ccccc3)cc2)n1 | 2860 | 2440 | 22 | 10 | – | – | – | – | – |
| CCn1cc(-c2ccnc3[nH]c(-c4ccc(CN5CCOCC5)cc4)cc23)c(-c2ccc(NC(=O)N(C)C)cc2)n1 | 9 | 250 | 8.1 | – | – | – | – | – | – |
| CCn1cc(-c2ccnc3[nH]c(CNCCO)cc23)c(-c2ccc(NC(=O)Nc3ccccc3)cc2)n1 | 18600 | 2820 | 46 | 10 | – | – | – | – | – |
| CCn1ncc(-c2ccnc3[nH]ccc23)c1-c1ccc(NC(=O)Nc2ccccc2)cc1 | 1590 | 5600 | 25 | – | – | – | – | – | – |
| CCn1cc(-c2ccnc3[nH]c(-c4cccc(CN5CCOCC5)c4)cc23)c(-c2ccc(NC(=O)Nc3ccccc3)cc2)n1 | 30 | 94 | 57 | 10 | – | – | – | – | – |
| CCNC(=O)Nc1ccc(-c2nn(CC)cc2-c2ccnc3[nH]c(-c4ccc(CN5CCOCC5)cc4)cc23)cc1 | 12 | 23 | 4.7 | – | – | – | – | – | – |
| O=C(Nc1ccccc1)Nc1ccc(-c2n[nH]cc2-c2ccnc3[nH]ccc23)cc1 | 12800 | 3850 | 32 | – | – | – | – | – | – |
| CCn1cc(-c2ccnc3[nH]c(-c4ccc(CN(C)C)cc4C)cc23)c(-c2ccc(NC(=O)Nc3ccccc3)cc2)n1 | 16 | 42 | 26 | 10 | – | – | – | – | – |
| CCn1cc(-c2ccnc3[nH]c(C(=O)NCCN4CCOCC4)cc23)c(-c2ccc(NC(=O)Nc3ccccc3)cc2)n1 | 200 | 197 | 5 | 10 | – | – | – | – | – |
| CCn1cc(-c2ccnc3[nH]c(-c4ccc(CN(C)C)cc4)cc23)c(-c2ccc(NC(=O)Nc3ccccc3)cc2)n1 | 8 | 45 | 23 | 10 | – | – | – | – | – |
| CCn1cc(-c2ccnc3[nH]c(-c4cccc(CN(C)C)c4)cc23)c(-c2ccc(NC(=O)Nc3ccccc3)cc2)n1 | 14 | 53 | 20 | 10 | 3 | – | Active | Active | Active |
| CCn1cc(-c2ccnc3[nH]c(C(=O)NCCN4CCN(C)CC4)cc23)c(-c2ccc(NC(=O)Nc3ccccc3)cc2)n1 | 417 | 203 | 5 | 10 | – | – | – | – | – |
| CCn1cc(-c2ccnc3[nH]c(-c4cccc(CN5CCCC5)c4)cc23)c(-c2ccc(NC(=O)Nc3ccccc3)cc2)n1 | 12 | 22 | 11 | 10 | – | – | – | – | – |
